Data: ChEMBL document CHEMBL1649314, “Experimental murine scedosporiosis: histopathology and azole treatment” (2010)
Converted amounts (≈) assume the structure as drawn. The source made the active and inactive calls. No cut-off for these calls is given here.

Assays:
[1] = Antifungal activity against Scedosporium aurantiacum CBS 116910 by broth dilution method; type: functional
Scedosporium apiospermum [2] = assay: Antifungal activity against Scedosporium apiospermum IHEM 14464 infected in immunosuppressed OF1 mouse assessed as prolonged survival of mouse at 1.5 mg/kg/day, ip administered 24 hrs postinfection for 10 days measured after 20 days; type: functional, organism-based
In short: (§1)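 Male OF1 mice immunosuppressed 1 day before infection with cyclophosphamide 200 mg/kg i.p. plus 5-fluorouracil 150 mg/kg i.v. Infection: 1 × 10^4 CFU of PDA-grown conidia in 0.2 ml saline via lateral tail vein. Treatment 1.5 mg/kg/day i.p., started 24 h post-challenge, given for 10 days; 10 mice/group; checked daily to day 20. Kaplan-Meier mean survival, log rank test.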

Scedosporium boydii [3] = assay: Antifungal activity against Scedosporium boydii FMR 6694 infected in immunosuppressed OF1 mouse assessed as prolonged survival of mouse of mouse at 1.5 mg/kg/day, ip administered 24 hrs postinfection for 10 days measured after 20 days; type: functional, organism-based; in short: as §1
[4] = Antifungal activity against Scedosporium aurantiacum IHEM 15458 by broth dilution method; type: functional
[5] = Antifungal activity against Scedosporium aurantiacum CBS 116910 infected in immunosuppressed OF1 mouse assessed as prolonged survival of mouse at 1.5 mg/kg/day, ip administered 24 hrs postinfection for 10 days measured after 20 days; type: functional, organism-based; in short: as §1
Scedosporium boydii [6] = assay: Antifungal activity against Scedosporium boydii FMR 8627 by broth dilution method; type: functional
[7] = Antifungal activity against Scedosporium aurantiacum IHEM 15458 infected in immunosuppressed OF1 mouse assessed as prolonged survival of mouse at 1.5 mg/kg/day, ip administered 24 hrs postinfection for 10 days measured after 20 days; type: functional, organism-based; in short: as §1
Scedosporium boydii [8] = assay: Antifungal activity against Scedosporium boydii FMR 6694 by broth dilution method; type: functional
Scedosporium apiospermum [9] = assay: Antifungal activity against Scedosporium apiospermum CBS 117407 by broth dilution method; type: functional
Scedosporium apiospermum [10] = assay: Antifungal activity against Scedosporium apiospermum IHEM 14464 by broth dilution method; type: functional
Scedosporium apiospermum [11] = assay: Antifungal activity against Scedosporium apiospermum CBS 117407 infected in immunosuppressed OF1 mouse assessed as reduction in kidney fungal burden at 1.5 mg/kg/day, ip administered 24 hrs postinfection for 10 days measured after 20 days; type: functional, organism-based
Scedosporium boydii [12] = assay: Antifungal activity against Scedosporium boydii FMR 8627 infected in immunosuppressed OF1 mouse assessed as prolonged survival of mouse at 1.5 mg/kg/day, ip administered 24 hrs postinfection for 10 days measured after 20 days; type: functional, organism-based; in short: as §1
Scedosporium apiospermum [13] = assay: Antifungal activity against Scedosporium apiospermum CBS 117407 infected in immunosuppressed OF1 mouse assessed as prolonged survival of mouse at 1.5 mg/kg/day, ip administered 24 hrs postinfection for 10 days measured after 20 days; type: functional, organism-based; in short: as §1
Scedosporium aurantiacum [14] = assay: Antifungal activity against Scedosporium aurantiacum IHEM 15458 infected in immunosuppressed OF1 mouse assessed as reduction in kidney fungal burden at 1.5 mg/kg/day, ip administered 24 hrs postinfection measured on day 4 postinfection
Scedosporium boydii [15] = assay: Antifungal activity against Scedosporium boydii FMR 6694 infected in immunosuppressed OF1 mouse assessed as reduction in kidney fungal burden at 1.5 mg/kg/day, ip administered 24 hrs postinfection for 10 days measured after 20 days; type: functional, organism-based
Scedosporium boydii [16] = assay: Antifungal activity against Scedosporium boydii FMR 8627 infected in immunosuppressed OF1 mouse assessed as reduction in kidney fungal burden at 1.5 mg/kg/day, ip administered 24 hrs postinfection for 10 days measured after 20 days; type: functional, organism-based
Scedosporium aurantiacum [17] = assay: Antifungal activity against Scedosporium aurantiacum CBS 116910 infected in immunosuppressed OF1 mouse assessed as reduction in kidney fungal burden at 1.5 mg/kg/day, ip administered 24 hrs postinfection for 10 days measured after 20 days; type: functional, organism-based
Scedosporium apiospermum [18] = assay: Antifungal activity against Scedosporium apiospermum IHEM 14464 infected in immunosuppressed OF1 mouse assessed as reduction in kidney fungal burden at 1.5 mg/kg/day, ip administered 24 hrs postinfection for 10 days measured after 20 days; type: functional, organism-based

MIC [1]: 32 µg/mL (≈ 34.6 µM)
MIC [4]: 32 µg/mL (≈ 34.6 µM)
MIC (Scedosporium boydii [6]): 8 µg/mL (≈ 8.66 µM)
MIC (Scedosporium boydii [8]): 32 µg/mL (≈ 34.6 µM)
MIC (Scedosporium apiospermum [9]): 8 µg/mL (≈ 8.66 µM)
MIC (Scedosporium apiospermum [10]): 32 µg/mL (≈ 34.6 µM)
SMILES: C[C@@H]1[C@H](O)[C@@H](C)/C=C/C=C/C=C/C=C/C=C/C=C/C=C/[C@H](O[C@@H]2O[C@H](C)[C@@H](O)[C@H](N)[C@@H]2O)C[C@@H]2O[C@](O)(C[C@@H](O)C[C@@H](O)[C@H](O)CC[C@@H](O)C[C@@H](O)CC(=O)O[C@H]1C)C[C@H](O)[C@H]2C(=O)O [AMPHOTERICIN B]
Activity (Scedosporium apiospermum [2]): inactive
Activity (Scedosporium boydii [3]): inactive
Activity [5]: inactive
Activity [7]: inactive
Activity (Scedosporium apiospermum [11]): inactive
Activity (Scedosporium boydii [12]): inactive
Activity (Scedosporium apiospermum [13]): inactive
Activity (Scedosporium aurantiacum [14]): inactive
Activity (Scedosporium boydii [15]): inactive
Activity (Scedosporium boydii [16]): inactive
Activity (Scedosporium aurantiacum [17]): inactive
Activity (Scedosporium apiospermum [18]): inactive
